# According to ChEMBL document CHEMBL1134672, “Design and synthesis of 4-substituted benzamides as potent, selective, and orally bioavailable I(Ks) blockers” (J Med Chem, 2001):
# Tested on: not listed separately
# Assay: Bioavailability in rat
# Format: ADME, organism-based
# Conditions: in vivo
# How it was run: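 Rats were dosed orally and screened for plasma drug levels. Compounds reaching plasma concentrations of >75 nM were then tested individually for oral bioavailability by standard methods.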
row,bioavailability,Compound
1,23%,"CC1(C)CCCC1CNC(=O)c1ccc(-c2noc(CCC(F)(F)F)n2)cc1 (single isomer, unassigned; form 2)"
2,< 1%,CCCCc1noc(-c2ccc(C(=O)NC[C@H]3CCCC3(C)C)cc2)n1

# Target: T1, Potassium voltage-gated channel subfamily KQT member 1 (Cavia porcellus, UniProt O70344)
# T1 sequence (O70344 whole entry): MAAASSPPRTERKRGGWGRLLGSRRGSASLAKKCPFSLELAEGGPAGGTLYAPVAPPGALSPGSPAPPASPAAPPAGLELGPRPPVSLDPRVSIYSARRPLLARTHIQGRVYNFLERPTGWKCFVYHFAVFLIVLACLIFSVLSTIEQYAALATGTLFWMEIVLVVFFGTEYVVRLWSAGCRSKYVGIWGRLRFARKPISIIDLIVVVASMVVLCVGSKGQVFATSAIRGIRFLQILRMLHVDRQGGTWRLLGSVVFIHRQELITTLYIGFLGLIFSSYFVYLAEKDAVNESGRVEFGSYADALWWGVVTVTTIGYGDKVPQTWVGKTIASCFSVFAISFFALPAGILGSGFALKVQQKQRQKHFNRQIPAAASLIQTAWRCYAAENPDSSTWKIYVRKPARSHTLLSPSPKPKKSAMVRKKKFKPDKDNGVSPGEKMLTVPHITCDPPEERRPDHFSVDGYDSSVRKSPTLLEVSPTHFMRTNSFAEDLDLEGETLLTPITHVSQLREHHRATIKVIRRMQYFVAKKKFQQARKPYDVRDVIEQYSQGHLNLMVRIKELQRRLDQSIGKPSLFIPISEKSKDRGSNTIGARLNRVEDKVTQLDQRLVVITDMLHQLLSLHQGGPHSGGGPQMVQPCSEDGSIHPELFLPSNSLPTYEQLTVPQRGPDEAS
# Assay: Molar concentration required to inhibit 50% of the activating delayed-rectifier K+ current in isolated guinea pig ventricular myocytes
# Conditions: not given
# How it was run: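 Native IKs recorded by voltage clamp in isolated guinea pig ventricular myocytes, with ionic solutions and voltage protocol designed to isolate IKs from other currents.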
row,Compound,IC50
1,"CCCCCCOc1ccc(C(=O)NCC2CCCC2(C)C)cc1 (single isomer, unassigned; form 1)",710 nM
2,CCCCCCOc1ccc(C(=O)CCN2CCCCC2)cc1,4000 nM
3,CC(C)(C)CCNC(=O)c1ccc(-n2ccc3ccccc32)cc1,260 nM
4,CN1C(=O)[C@H](NC(=O)/C=C/c2ccc(Cl)cc2Cl)N=C(c2ccccc2)c2ccccc21,31 nM
5,"CC1(C)CCCC1CNC(=O)c1ccc(-c2noc(CCC(F)(F)F)n2)cc1 (single isomer, unassigned; form 2)",40 nM
6,Cc1noc(-c2ccc(C(=O)NCC3CCCC3(C)C)cc2)n1 (stereo in doubt; 21(B)),580 nM
7,CC(C)(C)CCNC(=O)c1ccc(-c2nc(-c3ccccc3)no2)cc1,130 nM
8,CCN(CC)C(=O)COc1ccc(C(C)(C)CC(C)(C)C)cc1,5000 nM
9,CCCCCCOc1ccc(C(=O)NCC2CCCCC2(C)C)cc1 (stereo in doubt; 13(A)),1400 nM
10,CCCCc1noc(-c2ccc(C(=O)NC[C@@H]3CCCC3(C)C)cc2)n1,9 nM
11,CCCCCCOc1ccc(C(=O)NCC2CCCC(C)(C)C2)cc1 (stereo unspecified),370 nM
12,"CCCc1noc(-c2ccc(C(=O)NCC3CCCC3(C)C)cc2)n1 (single isomer, unassigned; form 2)",10 nM
13,CCCCCCOc1ccc(C(=O)NC2CCC(C)(C)C2)cc1 (stereo unspecified),360 nM
14,"CC1(C)CCCC1CNC(=O)c1ccc(-c2nc(CC3CC3)no2)cc1 (single isomer, unassigned; form 2)",18 nM
15,"CCCc1noc(-c2ccc(C(=O)NCC3CCCC3(C)C)cc2)n1 (single isomer, unassigned; form 1)",27 nM
16,CCCCc1noc(-c2ccc(C(=O)NCCC(C)(C)C)cc2)n1,23 nM
17,Cc1noc(-c2ccc(C(=O)NCC3CCCC3(C)C)cc2)n1 (stereo in doubt; 21(A)),220 nM
18,CC(C)(C)CCNC(=O)c1ccc(-c2ccccc2)cc1,540 nM
19,CCCCCCOc1ccc(C(=O)N2CCC(C(C)(C)C)C2)cc1 (stereo unspecified),> 3000 nM

# More lines, now with the values ahead:
row,IC50,Compound
1,160 nM,"CCCCCCOc1ccc(C(=O)NCC2CCCC2(C)C)cc1 (single isomer, unassigned; form 2)"
2,3500 nM,CCCCCCOc1ccc(C(=O)NCCN(CC)CC)cc1
3,> 3000 nM,CCCCCCOc1ccc(C(=O)NCC2CCCCC2(C)C)cc1 (stereo in doubt; 13(B))
4,250 nM,CCCCCCOc1ccc(C(=O)NCCC(C)(C)C)cc1
5,> 30000 nM,CCCCCCOc1ccc(C(=O)NC2CCCC2(C)C)cc1 (stereo unspecified)
6,27 nM,"CC1(C)CCCC1CNC(=O)c1ccc(-c2noc(CCC(F)(F)F)n2)cc1 (single isomer, unassigned; form 1)"
7,2 nM,CCCCc1noc(-c2ccc(C(=O)NC[C@H]3CCCC3(C)C)cc2)n1
8,23 nM,"CC1(C)CCCC1CNC(=O)c1ccc(-c2nc(CC3CC3)no2)cc1 (single isomer, unassigned; form 1)"

# Tested on: not listed separately
# Assay: Compound was evaluated for half life period when administered intravenously
# Format: ADME, organism-based
# Conditions: in vivo, iv
# How it was run: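 Half-life was determined in rats after intravenous administration.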
row,half-life,Compound
1,3.2 h,"CC1(C)CCCC1CNC(=O)c1ccc(-c2noc(CCC(F)(F)F)n2)cc1 (single isomer, unassigned; form 2)"
2,4.2 h,CCCCc1noc(-c2ccc(C(=O)NC[C@H]3CCCC3(C)C)cc2)n1
